PMI act satM6P: PMI (human) activation, high substrate; activation factor at 20 µM; AID 1216; 0.34% of 190,000 active; coupled PMI enzyme assay, resazurin fluorescence, 20 min; active compounds read high; 1 = untreated enzyme, 0 = substrate-free blank;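 active = activation factor of 2 or more at 20 µM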
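Technique: Diaphorase-driven resazurin-to-resorufin fluorescence, excitation 544, emission 590 nm | Assay system: Human PMI in coupled enzyme assay | Times: Enzyme reaction with compound 20 min at room temperature | Medium: HEPES-buffered pH 7.4 with magnesium and detergent | Reagent: Mannose-6-phosphate 1.0 mM (near-saturating) plus 0.22 mM NADP+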
ROMK primary: modulators of human ROMK potassium channel; Tet-inducible ROMK, thallium flux fluorescence; actives lie on both sides; 2% of 130,000 active; B-score at 10 µM; P48048;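 active = signal ratio slope over the read window, or its plate-corrected B-score, at least 3 SD from the plate mean, either direction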;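 note: B-score of the F/F0 ratio slope over 7 to 12 s after thallium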
Target sequence (P48048 whole entry, looked up): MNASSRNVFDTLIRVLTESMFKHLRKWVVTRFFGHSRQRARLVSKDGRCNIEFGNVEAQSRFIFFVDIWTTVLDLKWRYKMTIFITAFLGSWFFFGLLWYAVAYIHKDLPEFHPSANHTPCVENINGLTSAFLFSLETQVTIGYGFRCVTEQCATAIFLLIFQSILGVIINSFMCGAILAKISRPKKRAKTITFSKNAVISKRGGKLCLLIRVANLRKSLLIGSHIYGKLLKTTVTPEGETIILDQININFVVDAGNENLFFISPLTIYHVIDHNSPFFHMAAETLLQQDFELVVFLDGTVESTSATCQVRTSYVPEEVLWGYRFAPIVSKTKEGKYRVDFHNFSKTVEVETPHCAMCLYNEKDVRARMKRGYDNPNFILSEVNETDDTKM
Diaphorase inh: counter-screen for diaphorase-based assays: diaphorase inhibitors and chemical oxidizers. 0.69% of 190,000 active. inhibition, % at 20 µM. diaphorase resazurin-to-resorufin fluorescence, NADH, 16 min; bacterial (C. kluyveri) enzyme, not human;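 active = primary screen inhibition at 20 µM above a set limit, cut at about 50% in these data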;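 note: plate controls were DMSO with full reaction for no effect and wells lacking NADH for full effect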
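Test system: bacterial diaphorase enzyme (C. kluyveri); Quantity: 0.14 U/mL diaphorase, enzyme working solution; Times: reaction incubation of 16 min at room temperature; Measured by: fluorescence of resorufin formed from resazurin, Ex 544/Em 590 nm; Benchmarks: positive control minus NADH, DMSO neutral control.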
G6PDH CS: counter-screen for G6PDH assay hits: L. mesenteroides G6PDH inhibition. Purified L. mesenteroides G6PDH, diaphorase/resazurin coupled fluorescence, 45 min. inhibition, % at 5 µM. 0.12% of 200,000 active. AID 1020; in the data active = inhibition above about 50%
PMI act: increases human mannose-6-phosphate isomerase activity; P34949; purified human PMI, coupled resazurin fluorescence, 20 min; active compounds read high; 1 = vehicle control, 0 substrate-free wells; activation factor at 20 µM; 0.005% of 190,000 active; AID 1214;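 active = activation factor of 2 or more at 20 µM, relative to plate controls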
Diaphorase act: diaphorase activation or chemical reduction counter-screen | Diaphorase/resazurin coupled assay, resorufin fluorescence, 16 min; active compounds read high; 1 = vehicle wells, 0 = NADH-free wells | activation factor at 20 µM | 0.005% of 190,000 active | AID 1229;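 active = diaphorase activity raised at least twofold by the compound at 20 µM; inactive = activation factor below 2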
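Measured by – red resorufin fluorescence at 544/590 nm excitation/emission · Test system – Clostridium kluyveri diaphorase, purified enzyme · Incubation – reaction time 16 min, room temperature · Buffer or medium – 50 mM HEPES pH 7.4 with 4.542 mM MgCl2, 0.005% Tween 20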
Numbers without * were called inactive; / = no result given. Compounds with a hit are over-represented: about 2.2% of the library has one in this group of screens.

SMILES | PMI act satM6P | ROMK primary | Diaphorase inh | G6PDH CS | PMI act | Diaphorase act
COc1ccc(CCNC(=O)c2c(N)n(CCN3CCOCC3)c3nc4ccccc4nc23)cc1 | 1.1 | / | 58.6* | -36.6 | 1 | 0.4
CC1CCCC(C)N1/N=C/c1c[nH]c2ccc(Br)cc12 (stereo not drawn) | 0.9 | / | 22.4 | 4.5 | 0.8 | 0.8
O=C1NC(=O)C(=Cc2ccccc2Oc2ccc(F)cc2)C(=O)N1 | 1.2 | 3.28* | 7.9 | 5.2 | 1.1 | 0.9
CN(C)c1ccc(C=C2C(=O)NC(=S)NC2=O)cc1[N+](=O)[O-] | 2.1* | -0.26 | 14.0 | 10.4 | 1.5 | 0.9
CC1(C)COC(Nc2cccc(Cl)c2)=N1 | 0.9 | / | 16.3 | 1.1 | 0.9 | 0.8
O=c1[nH]c(=S)n(C2CC2)c(O)c1/C=N/Nc1cccc2ccccc12 | 1.2 | / | 41.4 | -22.9 | 1.3 | 0.6
Cc1ccc(N2C(=O)NC(=O)C3(Cc4ccccc4N4CCN(c5ccccc5)CC43)C2=O)cc1 (stereo not drawn) | 2.2* | / | 11.4 | 3.8 | 1.6 | 0.9
Cn1ncnc2c(=O)n(C)c(=O)nc1-2 | 0.4 | / | 55.7* | 72.1* | 0.3 | 0.4
O=C(O)c1cccc2c1NC(c1cccc([N+](=O)[O-])c1)C1CC(Sc3ccccc3[N+](=O)[O-])C(Cl)C21 (stereo not drawn) | 1.7 | 0.514 | 94.4* | 14.4 | 1.3 | 0.1
CCOP(=O)(C#CC(C)(C)C)C(O)(c1ccccc1)C(F)(F)F (stereo not drawn) | 1.1 | / | -8.1 | 1.2 | 1 | 1.1
O=C1NC(=O)N(Cc2ccc(F)cc2)C(=O)/C1=C\C=C\c1ccco1 | / | -1.22 | / | / | / | /
C=CCC1C(=O)NC(=S)NC1=O | 2* | -0.41 | 10.6 | -0.4 | 1.6 | 0.9
Cc1cc2c(C(C)C)c(O)c(O)c(C=O)c2c(O)c1-c1c(C)cc2c(C(C)C)c(O)c(O)c(C=O)c2c1O | 0.5 | / | 64.3* | 27.7 | 0.7 | 0.4
CC(C)(C)C(=O)OCC12CCC(O1)C1(C)C(=O)OCC21 (stereo not drawn) | 0.9 | / | 12.8 | 21.1 | 0.9 | 0.9
COc1ccc(/C=N/N=C(/N)N[N+](=O)[O-])c(OC)c1 | 1 | / | 23.4 | 1.1 | 1 | 0.8
Cc1ccc2c(c1)CC1(CN2C)C(=O)NC(=O)N(CCc2ccccc2)C1=O (stereo not drawn) | 2.1* | 0.782 | 6.3 | 7.0 | 1.8 | 0.9
Cn1cc2c([N+](=O)[O-])cc([N+](=O)[O-])cc2n1 | 0.6 | 0 | 27.5 | 17.2 | 1 | 0.7
O=c1[nH]c(=S)n(C2CC2)c(O)c1/C=N/Nc1ccccc1 | 2* | / | 14.7 | -14.1 | 1.6 | 0.9
CCCC(C)(COC(N)=O)COC(=O)NC(C)C (stereo not drawn) | 1 | / | 7.2 | 9.2 | 1.1 | 0.9
C=CCn1c(O)c(C(C)=Nc2cccc(C(F)(F)F)c2)c(=O)[nH]c1=O | / | -0.0062 | / | / | / | /
CCOC(=O)c1c(/N=C/C2C(=O)NC(=S)NC2=O)sc2c1CCC2 | 2.1* | -0.808 | 17.8 | -4.6 | 1.6 | 0.8
CC1(C)OC(c2ccccc2)=C/C(=C/C=C2C(=O)NC(=S)NC2=O)O1 | 1.7 | / | 23.7 | 14.7 | 1.3 | 0.8
C[C@@]1(CO)[C@H](O)CC[C@@]2(C)[C@H]1CC[C@H]1C[C@@H]3C[C@@]12CC[C@]3(O)CO | 1.1 | / | 2.2 | 53.5* | 1.1 | 1
CCN1CCN(Cc2cc(C(C)(C)C)c(O)c(C(C)(C)C)c2)CC1 | 0.9 | -0.678 | 19.9 | -2.2 | 0.8 | 0.8
O=C(O)c1ccc2c(c1)C1C(Cl)C(Sc3ccccc3[N+](=O)[O-])CC1C(c1cccc([N+](=O)[O-])c1)N2 (stereo not drawn) | 1.3 | 0.269 | 66.0* | 8.9 | 1.3 | 0.3
SMILES | PMI act satM6P | ROMK primary | Diaphorase inh | G6PDH CS | PMI act | Diaphorase act
O=[N+]([O-])c1cccc(C2N3CCCN23)c1 (stereo not drawn) | 1 | / | 3.7 | 2.6 | 0.9 | 1
CCC(C)n1c(O)c(/C=N/Nc2ccccc2)c(=O)[nH]c1=S (stereo not drawn) | 2.7* | / | 11.3 | -0.1 | 1.7 | 0.9
O=C1NC(=O)N(Cc2ccccc2)C(=O)/C1=C\c1ccco1 | 2.3* | 0.532 | 11.6 | 2.7 | 1.6 | 0.9
O=C(NC1(C(F)(F)F)Oc2ccccc2O1)N1CCC2(CC1)OCCO2 | 1 | / | 41.4 | 24.3 | 0.7 | 0.6
CN1/C(=C\C=C2C(=O)NC(=S)NC2=O)C(C)(C)c2ccccc21 | 1.1 | -3.57* | 0.0 | -0.2 | 1.1 | 1
Cn1cnc([N+](=O)[O-])c1Sc1ccc([N+](=O)[O-])cc1 | 2* | -1.09 | -9.8 | -2.4 | 1.4 | 1.1
CC1=CC(=C2C(=O)NC(=O)NC2=O)C=C(C(F)(F)F)N1Cc1ccccc1 | 1.1 | 1.18 | -6.8 | 8.6 | 1 | 1.1
C[C@]12CCC(=O)C=C1CC[C@@H]1[C@@H]2C(=O)C[C@]2(C)C(=O)CC[C@@H]12 | 0.9 | / | 15.9 | 18.4 | 0.9 | 0.8
C=CCN1C(=O)NC(=O)/C(=C/c2ccoc2)C1=O | 2.2* | 1.31 | -8.1 | 8.5 | 1.6 | 1.1
N/C(=N\N=C/c1ccc(-c2ccc(O)c(C(=O)O)c2)o1)N[N+](=O)[O-] | 0.6 | 0.373 | 56.7* | 3.2 | 0.7 | 0.4
Cc1ccc(NP(=O)(c2ccccc2)c2nc3ccccc3s2)cc1 (stereo not drawn) | 1 | 1 | 8.0 | 1.8 | 0.2 | 0.9
Cc1cc(C(=O)CS(=O)c2ccc(F)cc2)cc(C)c1OC(=O)N(C)C (stereo not drawn) | 1.1 | 2.34 | 7.7 | 3.0 | 1 | 0.9
CC1=CC(=C2C(=O)NC(=S)NC2=O)C=C(C(F)(F)F)N1Cc1ccccc1 | 2* | 0.323 | -11.4 | 6.5 | 1.7 | 1.1
COc1cc2c(cc1OC)CC[N+](C)=C2 | 1.3 | / | 9.6 | 9.0 | 0.9 | 0.9
CCC(C)n1c(O)c(/C=N/NC(=O)c2ccncc2)c(=O)[nH]c1=S (stereo not drawn) | 1.3 | 0.188 | 35.1 | 4.7 | 1.1 | 0.6
O=C(NC1(C(F)(F)F)Oc2ccc(Cl)cc2O1)N1CCC2(CC1)OCCO2 (stereo not drawn) | 0.3 | 1.18 | 52.1* | 43.6 | 0.2 | 0.5
CCC(=Nc1ccccc1NC(C)=O)c1c(O)n(C)c(=O)n(C)c1=O | 1.2 | / | 9.6 | 5.8 | 1 | 0.9
CCCCOC(=O)C1=C(N)OC2=C(C(=O)CCC2)[C@]12C(=O)Nc1ccccc12 | 1 | / | 5.1 | 21.6 | 1 | 0.9
CCOC(=O)c1c(/N=C/C2C(=O)NC(=S)NC2=O)sc(C)c1C | 1.1 | -2 | 16.1 | 4.5 | 0.9 | 0.8

High-throughput results from PubChem.
